Here are results for 30 compounds from ChEMBL document CHEMBL4325892, “4-tert-Pentylphenoxyalkyl derivatives - Histamine H3 receptor ligands and monoamine oxidase B inhibitors” (Bioorg Med Chem Lett, 2018).

A value given as a limit tells only on which side of the number the result lay.

Series [1] has as its target T1, Amine oxidase [flavin-containing] B (Homo sapiens, UniProt P27338).
T1 sequence (P27338 whole entry): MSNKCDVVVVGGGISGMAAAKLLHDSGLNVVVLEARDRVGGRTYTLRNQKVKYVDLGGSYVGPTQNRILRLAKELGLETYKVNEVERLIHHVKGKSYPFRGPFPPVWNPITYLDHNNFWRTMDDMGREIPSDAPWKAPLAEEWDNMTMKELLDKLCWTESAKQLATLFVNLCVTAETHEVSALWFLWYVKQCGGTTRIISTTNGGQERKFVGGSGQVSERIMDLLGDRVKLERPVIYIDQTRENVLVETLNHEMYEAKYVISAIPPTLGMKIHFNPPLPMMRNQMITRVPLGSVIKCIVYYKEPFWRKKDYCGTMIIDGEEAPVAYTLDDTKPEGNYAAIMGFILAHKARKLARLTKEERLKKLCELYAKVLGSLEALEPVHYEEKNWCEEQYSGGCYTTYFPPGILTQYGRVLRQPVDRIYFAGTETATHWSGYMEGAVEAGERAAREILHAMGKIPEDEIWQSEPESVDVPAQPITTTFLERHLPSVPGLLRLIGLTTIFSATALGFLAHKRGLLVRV
Nature of the series: Inhibition of human MAO-B expressed in baculovirus infected BTI insect cells using p-tyramine as substrate preincubated for 30 mins followed by substrate addition and measured after 1 hr by fluorescence-based Amplex Red MAO assay.

Series [2] deals with T2, MAO-A (Homo sapiens, UniProt P21397).
T2 sequence (P21397 whole entry): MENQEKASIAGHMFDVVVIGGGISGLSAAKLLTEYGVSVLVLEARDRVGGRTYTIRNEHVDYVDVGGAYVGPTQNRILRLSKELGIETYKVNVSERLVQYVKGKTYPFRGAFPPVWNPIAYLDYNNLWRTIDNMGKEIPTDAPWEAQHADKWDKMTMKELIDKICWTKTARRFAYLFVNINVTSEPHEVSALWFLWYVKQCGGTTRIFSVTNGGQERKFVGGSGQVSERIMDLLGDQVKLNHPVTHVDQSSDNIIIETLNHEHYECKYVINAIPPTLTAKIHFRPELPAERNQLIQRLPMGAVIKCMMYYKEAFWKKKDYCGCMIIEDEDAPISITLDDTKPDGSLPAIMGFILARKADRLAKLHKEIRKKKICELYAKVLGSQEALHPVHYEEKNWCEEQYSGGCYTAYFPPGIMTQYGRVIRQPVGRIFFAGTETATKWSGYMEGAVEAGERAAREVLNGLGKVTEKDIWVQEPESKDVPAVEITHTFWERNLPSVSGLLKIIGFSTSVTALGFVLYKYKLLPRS
Nature of the series: Inhibition of human MAO-A expressed in baculovirus infected BTI insect cells at 10 uM using p-tyramine as substrate preincubated for 30 mins followed by substrate addition and measured after 1 hr by fluorescence-based Amplex Red MAO assay relative to control. The following applies: probe p-tyramine.

The target in series [3] is T1, Amine oxidase [flavin-containing] B. Nature of the series: Reversible inhibition of human MAO-B expressed in baculovirus infected BTI insect cells at IC80 preincubated with compound and p-tyramine for 22 mins followed by p-tyramine increase to 1 mM and measured every minute for 5 hrs by fluorescence assay. In short, it runs like this:
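Reversibility test: hMAO B preincubated with inhibitor in the presence of 10 μM para-tyramine. After 22 min, para-tyramine raised to 1 mM, then fluorescence read every minute for 5 h.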

The target in series [4] is Histamine H3 receptor (Homo sapiens, UniProt Q9Y5N1). Nature of the series: Displacement of [3H]-N-alpha-methylhistamine from human H3 receptor expressed in CHO-K1 cell membranes after 60 mins by microbeta2 scintillation counting analysis. In short, it runs like this:
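Radioligand binding with [3H]Nα-methylhistamine on membrane preparations from CHO-K1 cells stably expressing human H3 receptor; Ki reported as the mean of two independent experiments ± SEM.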
On the technique in general: Displacement assays read how much labelled ligand stays bound in the presence of the test substance.

Series [5] deals with T1, Amine oxidase [flavin-containing] B. Nature of the series: Inhibition of human MAO-B expressed in baculovirus infected BTI insect cells at 1 uM using p-tyramine as substrate preincubated for 30 mins followed by substrate addition and measured after 1 hr by fluorescence-based Amplex Red MAO assay relative to control.
The target is the same in series [6]. Nature of the series: Non-competitive inhibition of human MAO-B expressed in baculovirus infected BTI insect cells at 0.2 to 20 nM preincubated with compound and p-tyramine for 22 mins followed by p-tyramine increase to 1 mM and measured every minute for 5 hrs by Lineweaver-Burk plot analysis. In short, it runs like this: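 Kinetic mode study: hMAO B activity measured at inhibitor 0, 0.2, 0.5 and 20 nM, each across six para-tyramine concentrations (0.05, 0.1, 0.5, 1.0, 1.5, 2.0 mM) to assign inhibition type.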

Histamine H3 receptor, sequence (Q9Y5N1 whole entry): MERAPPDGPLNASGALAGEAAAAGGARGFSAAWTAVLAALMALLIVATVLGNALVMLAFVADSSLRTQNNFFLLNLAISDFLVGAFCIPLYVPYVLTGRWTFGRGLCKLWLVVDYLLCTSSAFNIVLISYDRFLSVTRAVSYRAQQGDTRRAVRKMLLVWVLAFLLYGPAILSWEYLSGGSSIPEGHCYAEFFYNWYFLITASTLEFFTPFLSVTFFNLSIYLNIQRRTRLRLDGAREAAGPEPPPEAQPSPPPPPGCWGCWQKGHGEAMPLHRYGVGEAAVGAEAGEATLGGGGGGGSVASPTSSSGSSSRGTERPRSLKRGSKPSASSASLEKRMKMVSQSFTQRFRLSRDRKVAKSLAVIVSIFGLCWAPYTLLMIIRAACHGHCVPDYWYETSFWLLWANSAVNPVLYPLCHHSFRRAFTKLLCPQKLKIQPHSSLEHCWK

By IC50 is commonly meant the concentration that inhibits the measured activity by half. Broadly, the inhibition is the percentage by which the read-out fell short of the control. A lower inhibition goes with a weak effect. Broadly, the Ki is a measure of affinity in units of concentration, obtained from inhibition or displacement. Read a high Ki as weaker binding. In turn, `CCC(C)(C)c1ccc(OCCCN2CCCCC2)cc1` came in with an IC50 in series [1] of 19 nM. In series [2], the inhibition at 1 h, 10 µM came out at 14%. In series [3], the “inhibition (INH)” value is “Active”. The compound also gave a Ki in series [4] of 37 nM.
Compound `CCC(C)(C)c1ccc(OCCCCCN2CCCC(C)C2)cc1` (configuration not stated) displayed an IC50 in series [1] greater than 1000 nM. The inhibition at 1 µM in series [5] was 29%.
Compound `CCC(C)(C)c1ccc(OCCCCCN2CCCCC2)cc1` had an IC50 in series [1] greater than 1000 nM. Also, the inhibition at 1 µM in series [5] turned out to be 28%.
As for `CCC(C)(C)c1ccc(OCCCCCCN2CCCCC2)cc1`, in series [1], the IC50 was greater than 1000 nM. For the same compound, 1 µM produced 21% inhibition in series [5].
In the same order, the values of `CCC(C)(C)c1ccc(OCCCCCCCCN2CCC(C)CC2)cc1` are greater than 1000 nM and 37%.
`CCC(C)(C)c1ccc(OCCCCN2CCCC(C)C2)cc1` (configuration not stated) yielded an IC50 in series [1] of 1230 nM.
`CCC(C)(C)c1ccc(OCCCCCCCN2CCCCC2)cc1` returned a 50% inhibitory concentration (IC50) in series [1] greater than 1000 nM. This compound also gave an inhibition at 1 µM in series [5] of 18%.
The compound `CCC(C)(C)c1ccc(OCCCCCCCN2CCCCCC2)cc1` yielded an IC50 in series [1] of 1490 nM.
As for `CCC(C)(C)c1ccc(OCCCCCCCCN2CCCCCC2)cc1`, in series [1], the IC50 is greater than 1000 nM. In series [5], the inhibition at 1 µM came to 40%.
`CCC(C)(C)c1ccc(OCCCCCN2CCC(C)CC2)cc1` gave an IC50 in series [1] greater than 1000 nM. Also, in series [5], the inhibition at 1 µM was 48%.
On to `CCC(C)(C)c1ccc(OCCCCN2CCCCC2)cc1`, for which the IC50 in series [1] was 379 nM. The compound further gave an inhibition at 1 h, 10 µM in series [2] of 10%.
In turn, `CCC(C)(C)c1ccc(OCCCCCCCN2CCC(C)CC2)cc1` returned an IC50 in series [1] greater than 1000 nM. Besides, the inhibition at 1 µM in series [5] amounted to 35%.
In turn, `CCC(C)(C)c1ccc(OCCCCN2CCCCCC2)cc1` showed an IC50 in series [1] of 609 nM.
In series [1], `CCC(C)(C)c1ccc(OCCCCCN2CCCCCC2)cc1` had an IC50 of 1130 nM.
`CCC(C)(C)c1ccc(OCCCCCCCCN2CCCC(C)C2)cc1` (configuration not stated) had a 50% inhibitory concentration (IC50) in series [1] greater than 1000 nM. In series [5], the inhibition at 1 µM was 33%.
In series [1], `CCC(C)(C)c1ccc(OCCCCCCN2CCC(C)CC2)cc1` registered a half-inhibitory concentration (IC50) greater than 1000 nM. For the same compound, the inhibition at 1 µM in series [5] is 37%.
Compound `CCC(C)(C)c1ccc(OCCCCCCN2CCCC(C)C2)cc1` (configuration not stated) came in with an IC50 in series [1] greater than 1000 nM. The same compound gave an inhibition at 1 µM in series [5] of 46%.
For the compound `CCC(C)(C)c1ccc(OCCCCCCCN2CCCC(C)C2)cc1` (configuration not stated), the IC50 in series [1] was greater than 1000 nM. This compound came in with an inhibition at 1 µM in series [5] of 35%.
In series [1], `CCC(C)(C)c1ccc(OCCCCN2CCC(C)CC2)cc1` had an IC50 greater than 1000 nM. In series [5], this compound gave an inhibition at 1 µM of 47%.
With `CCC(C)(C)c1ccc(OCCCCCCCCN2CCCCC2)cc1`, in series [1], the IC50 is greater than 1000 nM. In series [5], this compound registered an inhibition at 1 µM of 22%.
On to `CCC(C)(C)c1ccc(OCCCCCCN2CCCCCC2)cc1`, for which half-maximal inhibition in series [1] (IC50) required 390 nM.
Compound `CCC(C)(C)c1ccc(OCCCN2CCCCC2C)cc1` (configuration not stated) returned an IC50 in series [1] of 20 nM. This compound also showed an inhibition at 1 h, 10 µM in series [2] of 5%. Further, the “inhibition (INH)” value in series [3] is recorded as “Active”. In series [4], affinity was put at a Ki of 437 nM.
Taken in the same sequence, the figures for `CCC(C)(C)c1ccc(OCCCN2C(C)CCCC2C)cc1` (configuration not stated) were 22 nM, 5%, “Active” and 140 nM.
In turn, `CCC(C)(C)c1ccc(OCCCN2CCC(C)CC2)cc1` registered an IC50 in series [1] of 2070 nM. This compound also gave a Ki in series [4] of 147 nM.
With `CCC(C)(C)c1ccc(OCCCN2CCCCCC2)cc1`, in series [1], the IC50 stood at 65 nM. This compound also yielded an inhibition at 1 h, 10 µM in series [2] of 12%. The same compound showed a Ki in series [4] of 298 nM.
Consider `CCC(C)(C)c1ccc(OCCCN2CC(C)CC(C)C2)cc1` (configuration not stated), for which the IC50 in series [1] was 962 nM. This compound also had an inhibition at 1 h, 10 µM in series [2] of 7%. Affinity in series [4] was put at a Ki of 753 nM.
The compound `CCC(C)(C)c1ccc(OCCCN2CCCC(C)(C)C2)cc1` returned an IC50 in series [1] of 417 nM. The compound further had an inhibition at 1 h, 10 µM in series [2] of 7%. In series [4], this compound gave a Ki greater than 1000 nM.
As for `CCC(C)(C)c1ccc(OCCCN2CCCC(C)C2)cc1` (configuration not stated), it took 428 nM to reach half-maximal inhibition in series [1] (IC50). For the same compound, the inhibition at 1 h, 10 µM in series [2] worked out at 11%. In addition, in series [4], the affinity, expressed as Ki, was 100 nM.
Regarding `CCC(C)(C)c1ccc(OCCCN2CCCC2)cc1`, it took 4.5 nM to reach half-maximal inhibition in series [1] (IC50). The compound also gave an inhibition at 1 h, 10 µM in series [2] of 5%. Besides, the “inhibition (INH)” value in series [3] and in series [6] was “Active” each time. The same compound registered a Ki in series [4] of 63 nM.
On to `C[C@H](NCc1ccc(OCc2cccc(F)c2)cc1)C(N)=O` [SAFINAMIDE], for which the “inhibition (INH)” value in series [3] was “Active”.
